{
  "source": "ChEMBL document CHEMBL1128190",
  "about": "“Inhibition of E-selectin-, ICAM-1-, and VCAM-1-mediated cell adhesion by benzo[b]thiophene-, benzofuran-, indole-, and naphthalene-2-carboxamides: identification of PD 144795 as an antiinflammatory agent” (J Med Chem, 1995)",
  "key": {"[1]": {"experiment": "The compound was tested for inhibitory activity against intercellular adhesion molecule (ICAM)-1 mediated cell adhesion in Human umbilical endothelial cell culture, by using HUVEC surface expression assay.", "assay_type": "functional, cell-based", "method_in_brief": "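HUVECs were pretreated with compound for 30 min, then stimulated with TNF-α (140 U/mL final) for 4 h at 37 °C. Unstimulated background was subtracted and results given as % inhibition versus vehicle. IC50 came from linear regression; average of two triplicate assays.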"}, "[2]": {"experiment": "The compound was tested for inhibitory activity against E-Selectin mediated cell adhesion in Human umbilical endothelial cell culture, by using HUVEC surface expression assay.", "assay_type": "functional, cell-based", "method_in_brief": "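Confluent HUVECs were given compound 30 min before TNF-α (140 U/mL final), then incubated 4 h at 37 °C. Unstimulated background was subtracted and results given as % inhibition versus vehicle. IC50 came from linear regression; average of two assays, each in triplicate.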"}, "Rattus norvegicus": {"test_system": "Rattus norvegicus", "experiment": "Inhibitory activity against Mycobacterium-induced foot-pad edema(MFE)", "assay_type": "functional"}, "[3]": {"experiment": "The compound was tested for cell adhesion by measuring the inhibitory concentration against Human umbilical vein endothelial cell (HUVEC) activation, using Na51CrO4 as radioligand.", "assay_type": "functional, cell-based"}, "[4]": {"experiment": "The compound was tested for inhibitory activity against intercellular adhesion molecule (ICAM)-1 mediated cell adhesion in Human aortic endothelial cell culture, by using HAEC surface expression assay.", "assay_type": "functional, cell-based", "method_in_brief": "(§1)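 Confluent human aortic endothelial cells were incubated with TNF-α (250 U/mL) and compound (0.005% DMSO final) for 18 h. Cells were formalin-fixed and probed with anti-ICAM-1 mAb (2 h, 37 °C), then peroxidase anti-mouse IgG (1 h) and colour reagent (15 min). Read-out was OD414.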"}, "[5]": {"experiment": "The compound was tested for inhibitory activity against vascular cell adhesion molecule (VCAM)-1 mediated cell adhesion in Human aortic endothelial cell culture, by using HAEC surface expression assay.", "assay_type": "functional, cell-based", "method_in_brief": "(§2)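 Human aortic endothelial cells at confluence were incubated with TNF-α (250 U/mL) and compound (0.005% DMSO final) for 18 h, then formalin-fixed. Cells were probed with anti-VCAM-1 mAb (2 h, 37 °C), then biotin anti-mouse IgG+IgM F(ab)₂ (1 h), then [¹²⁵I]streptavidin (15 min, 4 °C). NaOH digests were counted.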"}, "[6]": {"experiment": "The compound was tested for cell adhesion by measuring the inhibitory concentration against Human umbilical vein endothelial cell (HUVEC) activation using neutrophils labelled with calcein-AM at 100 uM", "assay_type": "functional"}, "[7]": {"experiment": "The compound was tested for inhibitory activity against vascular cell adhesion molecule (VCAM)-1 mediated cell adhesion in Human aortic endothelial cell culture, by using HAEC surface expression assay at 50 uM", "assay_type": "functional", "method_in_brief": "as §2"}, "[8]": {"experiment": "The compound was tested for inhibitory activity against intercellular adhesion molecule (ICAM)-1 mediated cell adhesion in Human aortic endothelial cell culture, by using HAEC surface expression assay at 50 uM", "assay_type": "functional", "method_in_brief": "as §1"}, "[9]": {"experiment": "The compound was tested for cell adhesion by measuring the inhibitory concentration against Human umbilical vein endothelial cell (HUVEC) activation, using Na51CrO4 as radioligand at 50 uM", "assay_type": "functional"}, "[10]": {"experiment": "Cell adhesion measured using the inhibitory concentration against Human umbilical vein endothelial cell (HUVEC) activation, with Na51CrO4 as radioligand at 100 uM", "assay_type": "functional", "method_in_brief": "(§3)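 Confluent second-passage HUVEC monolayers were stimulated with TNF-α (200 U/mL) for 4 h with or without compound at 100 μM, then washed. Fresh human neutrophils labelled with Na⁵¹CrO₄ (5 × 10⁵) were added for 30 min at 37 °C. Non-adherent cells were aspirated and adherent cells lysed in NH₄OH; lysates were γ-counted. Results are % inhibition of TNF-stimulated adherence, triplicate. IC50 came from linear regression at 33.3–1.0 μM.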"}, "[11]": {"experiment": "The compound was tested for cell adhesion by measuring the inhibitory concentration against Human umbilical vein endothelial cell (HUVEC) activation, using calcein-AM as radioligand at 33 uM", "assay_type": "functional"}, "[12]": {"experiment": "Tested for cell adhesion by measuring the inhibitory concentration against Human umbilical vein endothelial cell (HUVEC) activation, using Na51CrO4 as radioligand at 100 uM", "assay_type": "functional", "method_in_brief": "as §3"}, "[13]": {"experiment": "The compound was tested for cell adhesion by measuring the inhibitory concentration against Human umbilical vein endothelial cell (HUVEC) activation, using Na51CrO4 as radioligand at 100 uM", "assay_type": "functional", "method_in_brief": "as §3"}, "[14]": {"experiment": "cell adhesion assay; measuring the inhibitory concentration against Human umbilical vein endothelial cell (HUVEC) activation, using Na51CrO4 as radioligand at 100 uM", "assay_type": "functional", "conditions": "in the assay text read “calcein-AM” for “Na51CrO4”"}, "[15]": {"experiment": "The compound was tested for cell adhesion by measuring the inhibitory concentration against Human umbilical vein endothelial cell (HUVEC) activation, using calcein-AM as radioligand at 100 uM", "assay_type": "functional"}},
  "data": [
    {"smiles": "COc1ccc2c(c1)c(OC(C)C)c(C(N)=O)[s+]2[O-]", "note": "(stereo unspecified)", "values": [
      {"measurement": "IC50", "setting": "[1]", "result": 4, "unit": "µM"},
      {"measurement": "IC50", "setting": "[2]", "result": 6.6, "unit": "µM"},
      {"measurement": "ID40", "setting": "Rattus norvegicus", "result": 10.9, "unit": "mg/kg"},
      {"measurement": "IC50", "setting": "[3]", "result": 8.7, "unit": "µM"},
      {"measurement": "IC50", "setting": "[4]", "result": 10, "unit": "µM"},
      {"measurement": "IC50", "setting": "[5]", "result": 4, "unit": "µM"}
    ]},
    {"smiles": "COc1ccc2sc(C(=O)NC(C)C)c(OC(C)C)c2c1", "values": [
      {"measurement": "inhibition at 100 µM", "setting": "[6]", "result": 26, "unit": "%"}
    ]},
    {"smiles": "COc1cccc2c(OC(C)C)c(C(N)=O)sc12", "values": [
      {"measurement": "inhibition at 50 µM", "setting": "[7]", "result": "< 4", "unit": "%"},
      {"measurement": "inhibition at 50 µM", "setting": "[8]", "result": 21, "unit": "%"},
      {"measurement": "inhibition at 50 µM", "setting": "[9]", "result": 35, "unit": "%"}
    ]},
    {"smiles": "CC(C)Oc1c(C(N)=O)sc2ccc(O)cc12", "values": [
      {"measurement": "IC50", "setting": "[1]", "result": 3.5, "unit": "µM"},
      {"measurement": "IC50", "setting": "[2]", "result": 3.3, "unit": "µM"},
      {"measurement": "inhibition at 50 µM", "setting": "[8]", "result": 91, "unit": "%"},
      {"measurement": "IC50", "setting": "[3]", "result": 6.4, "unit": "µM"}
    ]},
    {"smiles": "CC(C)Oc1c(C(N)=O)oc2ccc(Cl)cc12", "values": [
      {"measurement": "inhibition at 100 µM", "setting": "[10]", "result": 52, "unit": "%"}
    ]},
    {"smiles": "Cc1ccc2sc(C(N)=O)c(OC(C)C)c2c1", "values": [
      {"measurement": "inhibition at 100 µM", "setting": "[10]", "result": 61, "unit": "%"}
    ]},
    {"smiles": "COc1ccc2[nH]c(C(N)=O)c(OC(C)C)c2c1", "values": [
      {"measurement": "IC50", "setting": "[1]", "result": 2.5, "unit": "µM"},
      {"measurement": "IC50", "setting": "[2]", "result": 7.9, "unit": "µM"},
      {"measurement": "inhibition at 50 µM", "setting": "[7]", "result": 83, "unit": "%"},
      {"measurement": "inhibition at 50 µM", "setting": "[8]", "result": 89, "unit": "%"},
      {"measurement": "IC50", "setting": "[3]", "result": 8, "unit": "µM"}
    ]},
    {"smiles": "CC(C)Oc1c(C(N)=O)sc2ccccc12", "values": [
      {"measurement": "inhibition at 100 µM", "setting": "[10]", "result": 60, "unit": "%"}
    ]},
    {"smiles": "CC(C)Oc1c(C(N)=O)sc2ccc(N)cc12", "values": [
      {"measurement": "inhibition at 100 µM", "setting": "[10]", "result": 49, "unit": "%"}
    ]},
    {"smiles": "COc1ccc2c(OC(C)C)c(C(N)=O)sc2c1", "values": [
      {"measurement": "inhibition at 100 µM", "setting": "[10]", "result": 24, "unit": "%"}
    ]},
    {"smiles": "COc1ccc2sc(C(=O)NCCCCC(=O)O)c(OC(C)C)c2c1", "values": [
      {"measurement": "inhibition at 100 µM", "setting": "[10]", "result": 9, "unit": "%"}
    ]},
    {"smiles": "COc1ccc2sc(C(=O)NC(C)C)c(SC(C)C)c2c1", "values": [
      {"measurement": "inhibition at 33 µM", "setting": "[11]", "result": 22, "unit": "%"}
    ]},
    {"smiles": "COc1ccc2sc(C(N)=O)c(SC(C)C)c2c1", "values": [
      {"measurement": "IC50", "setting": "[3]", "result": 12, "unit": "µM"}
    ]},
    {"smiles": "CC(C)Oc1c(C(N)=O)sc2ccc([N+](=O)[O-])cc12", "values": [
      {"measurement": "inhibition at 100 µM", "setting": "[10]", "result": 40, "unit": "%"}
    ]},
    {"smiles": "COCn1c(C(N)=O)c(OC(C)C)c2cc(OC)ccc21", "values": [
      {"measurement": "IC50", "setting": "[3]", "result": 34, "unit": "µM"}
    ]},
    {"smiles": "COc1ccc2c(c1)c(OC(C)C)c(C(=O)NCc1ccccc1)[s+]2[O-]", "note": "(stereo unspecified)", "values": [
      {"measurement": "inhibition at 100 µM", "setting": "[10]", "result": 15, "unit": "%"}
    ]},
    {"smiles": "COc1ccc2sc(C(N)=O)c(OC(C)(C)C)c2c1", "values": [
      {"measurement": "inhibition at 100 µM", "setting": "[12]", "result": 97, "unit": "%"}
    ]},
    {"smiles": "COc1ccc2sc(C(N)=O)c(SCCN)c2c1", "values": [
      {"measurement": "inhibition at 33 µM", "setting": "[11]", "result": 0, "unit": "%"}
    ]},
    {"smiles": "COc1ccc2c(c1)c(OC(C)C)c(C(=O)NC(C)C)[s+]2[O-]", "note": "(stereo unspecified)", "values": [
      {"measurement": "inhibition at 100 µM", "setting": "[13]", "result": 8, "unit": "%"}
    ]},
    {"smiles": "COc1ccc2oc(C(N)=O)c(OC(C)C)c2c1", "values": [
      {"measurement": "IC50", "setting": "[1]", "result": 5, "unit": "µM"},
      {"measurement": "IC50", "setting": "[2]", "result": 7.9, "unit": "µM"},
      {"measurement": "IC50", "setting": "[3]", "result": 14, "unit": "µM"}
    ]},
    {"smiles": "COc1ccc2sc(C(=O)NCC(=O)O)c(OC(C)C)c2c1", "values": [
      {"measurement": "inhibition at 100 µM", "setting": "[10]", "result": "< 4", "unit": "%"}
    ]},
    {"smiles": "COc1ccc2sc(C(N)=O)c(Oc3ccccc3)c2c1", "values": [
      {"measurement": "inhibition at 100 µM", "setting": "[10]", "result": 59, "unit": "%"}
    ]},
    {"smiles": "COc1ccc2c(c1)c(OC)c(C(N)=O)[s+]2[O-]", "note": "(stereo unspecified)", "values": [
      {"measurement": "inhibition at 100 µM", "setting": "[14]", "result": 40, "unit": "%"}
    ]},
    {"smiles": "COc1ccc2sc(C(=O)Nc3ccccc3C(=O)O)c(OC(C)C)c2c1", "values": [
      {"measurement": "inhibition at 100 µM", "setting": "[10]", "result": 35, "unit": "%"}
    ]},
    {"smiles": "COc1ccc2c(c1)c(OC(C)C)c(C(=O)Nc1ccccc1)[s+]2[O-]", "note": "(stereo unspecified)", "values": [
      {"measurement": "inhibition at 100 µM", "setting": "[15]", "result": "< 4", "unit": "%"}
    ]},
    {"smiles": "CCNC(=O)c1c(OC(C)C)c2cc(OC)ccc2[s+]1[O-]", "note": "(stereo unspecified)", "values": [
      {"measurement": "inhibition at 100 µM", "setting": "[13]", "result": 36, "unit": "%"}
    ]},
    {"smiles": "COc1ccc2oc(C(=O)Nc3ccccc3)c(OC(C)C)c2c1", "values": [
      {"measurement": "inhibition at 100 µM", "setting": "[10]", "result": "< 4", "unit": "%"}
    ]},
    {"smiles": "CC(C)Oc1c(C(N)=O)sc2ccc(OCc3ccccc3)cc12", "values": [
      {"measurement": "inhibition at 100 µM", "setting": "[10]", "result": "< 4", "unit": "%"}
    ]},
    {"smiles": "CNC(=O)c1sc2ccc(OC)cc2c1SC(C)C", "values": [
      {"measurement": "inhibition at 33 µM", "setting": "[11]", "result": 61, "unit": "%"}
    ]},
    {"smiles": "COc1ccc2sc(C(=O)Nc3ccccc3)c(OC(C)C)c2c1", "values": [
      {"measurement": "inhibition at 100 µM", "setting": "[10]", "result": 12, "unit": "%"}
    ]}
  ]
}
